Article PMC10316739 (Drug Delivery, 2023)

Assays:
[1] = Pharmacokinetics of triptorelin in rats; format: in vivo, female Sprague–Dawley rats
How it was run: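 Female rats aged 6 weeks were randomised into two groups (n = 8). One group received a 9 μg/kg subcutaneous solution and the other a 9 μg/kg microneedle patch on shaved back skin, pressed 3 min. Heparinised orbital-plexus blood was sampled at 0.5, 1, 2, 4, 8, 24 and 48 h. Plasma was centrifuged, stored at −80 °C and assayed by LC–MS/MS. PK parameters were computed from concentration–time profiles.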

luteinizing hormone (LH) = assay: Pharmacodynamics: plasma LH; format: in vivo, female Sprague–Dawley rats; conditions: rats, triptorelin 9 μg/kg s.c., ELISA, n = 8
How it was run: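 Six-week-old female rats (200 g ± 20 g) with similar cycles were split randomly into two groups of eight. One group received subcutaneous drug solution (9 μg/kg). The other received the microneedle patch (9 μg/kg) on shaved back skin, finger-pressed 3 min before the base was removed. Orbital-plexus blood was taken into heparinised tubes at 0.5–48 h and plasma stored at −80 °C. LH was measured by ELISA kit.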

[2] = stated in introduction; ref Bethesda, [2012]; cited from earlier work
[3] = female, Sprague-Dawley, rat, plasma, sc, 9 ug/kg

AUC(0-t) [1, 3]: 8.65 ± 0.41 ng·h/mL | Cmax [1, 3]: 10.5 ± 0.6 ng/mL | Tmax [1, 3]: 0.5 h | half-life [1, 3]: 2.11 ± 0.05 h | triptorelin concentration in plasma at 24 h ([1]; rats, 9 μg/kg s.c., 24 h, LC–MS/MS): could not be detected
SMILES: CC(C)C[C@H](NC(=O)[C@@H](Cc1c[nH]c2ccccc12)NC(=O)[C@H](Cc1ccc(O)cc1)NC(=O)[C@H](CO)NC(=O)[C@H](Cc1c[nH]c2ccccc12)NC(=O)[C@H](Cc1c[nH]cn1)NC(=O)[C@@H]1CCC(=O)N1)C(=O)N[C@@H](CCCNC(=N)N)C(=O)N1CCC[C@H]1C(=O)NCC(N)=O [triptorelin, Triptorelin acetate]
plasma LH levels at 48 h (luteinizing hormone (LH)): returned to a normal physiological state | enhanced activity compared with GnRH [2]: 100 fold
